Holding throughout (details): stereoisomer not certain
One assay concerns the target T1, OR8B4 (Homo sapiens) (UniProt Q96RC9).
T1 sequence (whole entry): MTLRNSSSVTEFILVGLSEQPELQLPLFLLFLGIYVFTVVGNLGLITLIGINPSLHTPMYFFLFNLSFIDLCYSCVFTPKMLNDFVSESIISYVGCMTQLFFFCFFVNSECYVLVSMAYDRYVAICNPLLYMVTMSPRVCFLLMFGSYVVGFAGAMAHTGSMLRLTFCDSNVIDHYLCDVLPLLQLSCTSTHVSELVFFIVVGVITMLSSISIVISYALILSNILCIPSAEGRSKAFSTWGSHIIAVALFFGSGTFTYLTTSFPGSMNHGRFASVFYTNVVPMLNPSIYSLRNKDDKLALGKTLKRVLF
The method in brief: (§1)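 Each entry records the cell line, G-protein, co-transfected protein and tags used. Methods varied with the source, often transient luciferase assays in mammalian cell lines. A receptor–molecule pair is called responsive (active) if the original authors judged its signal statistically different from baseline and non-responsive (inactive) otherwise.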

The next assay addresses T2, OR8B8 (Homo sapiens) (UniProt Q15620).
T2 sequence (whole entry): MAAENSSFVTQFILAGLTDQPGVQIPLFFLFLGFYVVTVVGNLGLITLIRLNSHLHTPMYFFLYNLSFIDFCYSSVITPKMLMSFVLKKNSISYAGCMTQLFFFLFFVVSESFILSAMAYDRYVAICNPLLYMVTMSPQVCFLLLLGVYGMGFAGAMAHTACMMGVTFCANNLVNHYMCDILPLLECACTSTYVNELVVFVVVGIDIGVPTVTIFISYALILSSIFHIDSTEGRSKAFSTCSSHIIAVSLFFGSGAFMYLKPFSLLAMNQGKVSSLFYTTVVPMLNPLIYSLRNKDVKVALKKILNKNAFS
The essentials:
as §1

Another assay addresses T3, OR8D1 (Homo sapiens) (UniProt Q8WZ84).
T3 sequence (whole entry): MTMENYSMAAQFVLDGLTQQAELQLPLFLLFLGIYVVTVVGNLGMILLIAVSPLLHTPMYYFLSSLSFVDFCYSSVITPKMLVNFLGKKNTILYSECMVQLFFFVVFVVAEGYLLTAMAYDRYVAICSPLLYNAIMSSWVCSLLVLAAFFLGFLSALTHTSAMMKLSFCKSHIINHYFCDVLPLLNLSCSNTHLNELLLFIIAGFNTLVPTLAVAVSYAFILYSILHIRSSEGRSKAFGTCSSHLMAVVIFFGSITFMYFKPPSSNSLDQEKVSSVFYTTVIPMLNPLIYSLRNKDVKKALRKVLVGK
The essentials: as §1

A further assay has as its system T4, OR8B3 H20R Q24R M114I.
T4 sequence (whole entry): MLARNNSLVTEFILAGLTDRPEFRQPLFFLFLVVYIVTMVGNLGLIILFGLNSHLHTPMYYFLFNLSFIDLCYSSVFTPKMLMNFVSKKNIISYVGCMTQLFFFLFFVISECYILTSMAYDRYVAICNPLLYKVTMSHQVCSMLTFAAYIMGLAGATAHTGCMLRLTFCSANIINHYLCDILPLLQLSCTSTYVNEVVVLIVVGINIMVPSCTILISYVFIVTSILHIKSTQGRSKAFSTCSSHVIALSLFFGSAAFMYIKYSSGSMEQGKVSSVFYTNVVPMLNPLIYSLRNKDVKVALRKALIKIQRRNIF
The method in brief:
as §1

A further assay has as its system T5, OR8B3 H20R Q24R Y113H.
T5 sequence (whole entry): T4 sequence (whole entry) with Y113H, I114M
The essentials: as §1

For the next assay, the system named is T6, OR8B3 H20R Q24R.
T6 sequence (whole entry): T4 sequence (whole entry) with I114M
The method in brief: as §1

A further assay deals with T7, OR8B4.
T7 sequence (whole entry): T1 sequence (whole entry) with E22G
The essentials:
as §1

Another assay relates to T8, OR8B8 L101P.
T8 sequence (whole entry): T2 sequence (whole entry) with L101P
The essentials:
as §1

In the next assay the test system is T9, OR8D1 C127G L194P.
T9 sequence (whole entry): T3 sequence (whole entry) with C127G, L194P
The essentials:
as §1

Another assay deals with T10, OR8D1 L194P.
T10 sequence (whole entry): T3 sequence (whole entry) with L194P
The essentials:
as §1

Positions count from the first letter of the chain named.

Experimental findings from the M2OR odorant receptor database are described below.

Turning to `CCCCC(S)C(C)CO` (configuration not stated), the “odorant receptor agonist call” value in the assay with OR8B4 (Homo sapiens), in the assay with OR8B8 (Homo sapiens) and in the assay with OR8D1 (Homo sapiens) was “inactive” each time.
Consider `CCC1OC(C)=C(O)C1=O` (configuration not stated), for which the “odorant receptor agonist call” value in the assay with OR8B3 H20R Q24R M114I, in the assay on OR8B3 H20R Q24R Y113H, with OR8B3 H20R Q24R, with OR8B4 (Homo sapiens), with OR8B4 and with OR8B8 (Homo sapiens) was “inactive” in each case. The “odorant receptor agonist call” value in the assay on OR8B8 L101P, with OR8D1 (Homo sapiens), in the assay on OR8D1 C127G L194P and in the assay on OR8D1 L194P was “inactive” in each case.
Take `C=CCSC`: the “odorant receptor agonist call” value in the assay with OR8D1 (Homo sapiens) is “inactive”.
On the same count and under the same terms, as for `COC(=O)C(C)C`, the entry is “inactive”.
Same read-out and setting: as for `CCCCCC1CCC(=O)O1` (configuration not stated), the entry is “inactive”; as for `CC(C)CCCCCCCCCCC=O`, “inactive”.
For the compound `CCC1OC(=O)C(O)=C1C` (configuration not stated), the “odorant receptor agonist call” value with OR8B3 H20R Q24R M114I, with OR8B3 H20R Q24R Y113H, in the assay with OR8B3 H20R Q24R, in the assay with OR8B4 (Homo sapiens), with OR8B4 and with OR8B8 (Homo sapiens) was “inactive” throughout. In addition, the “odorant receptor agonist call” value with OR8B8 L101P, with OR8D1 C127G L194P and in the assay with OR8D1 L194P was “inactive” throughout. Also, in the assay with OR8D1 (Homo sapiens), the “odorant receptor agonist call” value is “active”.
Take `CCCCCC(S)C(C)CO` (configuration not stated): the “odorant receptor agonist call” value with OR8B4 (Homo sapiens), with OR8B8 (Homo sapiens) and with OR8D1 (Homo sapiens) was “inactive” throughout.
Take `CC(=O)OCC=Cc1ccccc1`: the “odorant receptor agonist call” value with OR8D1 (Homo sapiens) was “inactive”.
Regarding `CC1=NC(C)C(C)S1` (configuration not stated), the “odorant receptor agonist call” value in the assay on OR8B3 H20R Q24R M114I, in the assay on OR8B3 H20R Q24R Y113H, in the assay with OR8B3 H20R Q24R, with OR8B4 (Homo sapiens), in the assay with OR8B4 and with OR8B8 (Homo sapiens) was “inactive” throughout. For the same compound, the “odorant receptor agonist call” value in the assay with OR8B8 L101P, with OR8D1 (Homo sapiens), in the assay on OR8D1 C127G L194P and with OR8D1 L194P was “inactive” in each case.
Take `CCCCC1CCC(=O)O1` (configuration not stated): in the assay with OR8D1 (Homo sapiens), the “odorant receptor agonist call” value is “inactive”.
On to `CCCC(S)CCOC(C)=O` (configuration not stated), for which the “odorant receptor agonist call” value with OR8B3 H20R Q24R M114I, with OR8B3 H20R Q24R Y113H, in the assay with OR8B3 H20R Q24R, in the assay with OR8B4 (Homo sapiens), in the assay on OR8B4 and in the assay with OR8B8 (Homo sapiens) was “inactive” each time. The “odorant receptor agonist call” value with OR8B8 L101P, in the assay with OR8D1 (Homo sapiens), with OR8D1 C127G L194P and with OR8D1 L194P was “inactive” each time.
For the compound `CCCCCCO`, the “odorant receptor agonist call” value with OR8D1 (Homo sapiens) is “inactive”.
Still for that read-out and setting: as for `CCOC(=O)C(C)CC` (configuration not stated), the entry is “inactive”.
Take `CCCCCCC=CCCC=O`: the “odorant receptor agonist call” value in the assay with OR8B3 H20R Q24R M114I, in the assay with OR8B3 H20R Q24R Y113H, in the assay on OR8B3 H20R Q24R, with OR8B4 (Homo sapiens), in the assay with OR8B4 and with OR8B8 (Homo sapiens) was “inactive” each time. Besides, the “odorant receptor agonist call” value with OR8B8 L101P, with OR8D1 (Homo sapiens) and in the assay with OR8D1 C127G L194P was “inactive” each time.
Consider `CCCCCCC1CCC(=O)O1` (configuration not stated), for which the “odorant receptor agonist call” value in the assay with OR8D1 (Homo sapiens) was “inactive”.
On the same count and under the same terms, to `CCCCC(=O)OCC` belongs “inactive”; to `CCC=CCCOC(C)=O`, “inactive”.
As to `CCC(S)C(C)CO` (configuration not stated), the “odorant receptor agonist call” value in the assay with OR8B4 (Homo sapiens), in the assay with OR8B8 (Homo sapiens) and in the assay with OR8D1 (Homo sapiens) was “inactive” in each case.
Turning to `COCCC(C)(C)S`, in the assay with OR8D1 (Homo sapiens), the “odorant receptor agonist call” value is “inactive”.
On the same count and under the same terms, to `CCCSSCCC` belongs “inactive”.
As for `CC(CO)CS` (configuration not stated), the “odorant receptor agonist call” value in the assay with OR8B4 (Homo sapiens), with OR8B8 (Homo sapiens) and with OR8D1 (Homo sapiens) was “inactive” in each case.
As to `CC(C)c1ccc(C=O)cc1`, the “odorant receptor agonist call” value with OR8D1 (Homo sapiens) is “inactive”.
Same read-out and setting: to `Cc1occc1S` belongs “inactive”.
As to `CC1CCCCCCCCCCCCC(=O)C1` (configuration not stated), the “odorant receptor agonist call” value with OR8B4 (Homo sapiens), with OR8B8 (Homo sapiens) and in the assay with OR8D1 (Homo sapiens) was “inactive” in each case.
As to `CCCCCCC(=O)[O-].[H+]`, the “odorant receptor agonist call” value with OR8D1 (Homo sapiens) was “inactive”.
Turning to `CC(=O)OCCc1ccccc1`, the “odorant receptor agonist call” value with OR8D1 (Homo sapiens) is “inactive”.
As to `CC1=C(O)C(=O)OC1C` (configuration not stated), the “odorant receptor agonist call” value in the assay on OR8B3 H20R Q24R M114I, with OR8B3 H20R Q24R Y113H, in the assay on OR8B3 H20R Q24R, in the assay with OR8B4 (Homo sapiens), in the assay on OR8B4 and with OR8B8 (Homo sapiens) was “inactive” in each case. Further, the “odorant receptor agonist call” value with OR8B8 L101P, with OR8D1 C127G L194P and in the assay with OR8D1 L194P was “inactive” in each case. Besides, the “odorant receptor agonist call” value with OR8D1 (Homo sapiens) was “active”.
Take `CC(=O)c1c(C)c([N+](=O)[O-])c(C(C)(C)C)c([N+](=O)[O-])c1C`: the “odorant receptor agonist call” value with OR8B4 (Homo sapiens), with OR8B8 (Homo sapiens) and with OR8D1 (Homo sapiens) was “inactive” throughout.
Regarding `CCOC(=O)c1ccccc1`, in the assay with OR8D1 (Homo sapiens), the “odorant receptor agonist call” value was “inactive”.
On the same count and under the same terms, as for `CCC=CCCC=CCO`, the entry is “inactive”; as for `CSC`, “inactive”.
As for `Cc1cnc(C)c(C)n1`, the “odorant receptor agonist call” value in the assay on OR8B3 H20R Q24R M114I, in the assay with OR8B3 H20R Q24R Y113H, with OR8B3 H20R Q24R, with OR8B4 (Homo sapiens), with OR8B4 and with OR8B8 (Homo sapiens) was “inactive” in each case. Besides, the “odorant receptor agonist call” value in the assay on OR8B8 L101P, with OR8D1 (Homo sapiens), in the assay with OR8D1 C127G L194P and with OR8D1 L194P was “inactive” in each case.
`CCC=CCCC=O`: the “odorant receptor agonist call” value with OR8D1 (Homo sapiens) is “inactive”.
As to `CCCCCC(=O)C(C)C(C)=O` (configuration not stated), the “odorant receptor agonist call” value with OR8B4 (Homo sapiens), with OR8B8 (Homo sapiens) and with OR8D1 (Homo sapiens) was “inactive” each time.
Turning to `CCCC(=O)C(C)CC` (configuration not stated), the “odorant receptor agonist call” value in the assay with OR8D1 (Homo sapiens) is “inactive”.
For the compound `CC1=C(O)C(=O)C(C)O1` (configuration not stated), the “odorant receptor agonist call” value in the assay with OR8B3 H20R Q24R M114I, in the assay with OR8B3 H20R Q24R Y113H, with OR8B3 H20R Q24R, with OR8B4 (Homo sapiens), with OR8B4 and with OR8B8 (Homo sapiens) was “inactive” throughout. Further, the “odorant receptor agonist call” value in the assay on OR8B8 L101P, in the assay with OR8D1 (Homo sapiens), in the assay on OR8D1 C127G L194P and with OR8D1 L194P was “inactive” throughout.
